Several values for one entry are separate records, joined by “and”; a condition that tells them apart may be missing. Equal values may be shown once.

This experiment addresses T1, human sEH (Homo sapiens, UniProt P34913).
T1 sequence (P34913 1-555): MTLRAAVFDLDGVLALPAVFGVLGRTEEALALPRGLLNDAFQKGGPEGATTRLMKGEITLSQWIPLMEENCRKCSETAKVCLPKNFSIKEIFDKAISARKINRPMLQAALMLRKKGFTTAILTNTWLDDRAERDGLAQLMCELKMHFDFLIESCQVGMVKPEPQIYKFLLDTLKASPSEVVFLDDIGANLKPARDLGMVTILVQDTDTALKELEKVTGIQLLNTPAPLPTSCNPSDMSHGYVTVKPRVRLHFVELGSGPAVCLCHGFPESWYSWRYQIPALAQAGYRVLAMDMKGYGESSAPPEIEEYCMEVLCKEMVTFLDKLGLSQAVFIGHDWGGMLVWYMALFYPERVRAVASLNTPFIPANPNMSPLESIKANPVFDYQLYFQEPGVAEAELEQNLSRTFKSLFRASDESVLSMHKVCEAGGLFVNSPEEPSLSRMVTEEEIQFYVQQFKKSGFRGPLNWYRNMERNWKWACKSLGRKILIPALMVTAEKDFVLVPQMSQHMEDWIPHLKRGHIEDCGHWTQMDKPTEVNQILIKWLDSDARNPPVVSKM
Put plainly: Human sEH inhibition, fluorescent assay with CMNPC substrate. In kind it is biochemical. In outline:
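Recombinant human sEH from baculovirus-infected Sf9 cells, purified by His-tag affinity, TEV cleavage and anion exchange. Enzyme (1 nM) preincubated 10 min with test compound (DMSO) in 25 mM Bis-Tris/HCl pH 7.0 at 30 °C, then CMNPC added (5 μM). 6-Methoxy-2-naphthaldehyde fluorescence (ex 330/em 465 nm) read over 10 min. IC50 by regression of ≥6 points (≥3 linear); mean of three runs.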

On to `COC(=O)c1ccc(CNC(=O)c2ccc3ccccc3c2)cc1` [Compound 33], for which the “fold less potent compared to compound 32” value is recorded as 3 fold.
As to `O=C(NCCCc1ccccc1)C1CCC(C(F)(F)F)CC1` (stereo not shown) [Compound 8], the “fold improvement over the non-substituted derivatives (4–7)” value is listed as 3.5–15 fold.
`O=C(NCCCCc1ccccc1)C12CC3CC(CC(C3)C1)C2` [Compound 26]: the “fold decrease in inhibition potency relative to compound 19” value is listed as 4–6 fold.
On to `COC(=O)c1ccc2cc(NC(=O)C34CC5CC(CC(C5)C3)C4)ccc2c1` [Compound 31, methyl 6-(1-adamantanecarboxamido)naphthalene-2-carboxylate], for which the “fold loss in inhibition potency relative to compound 29” value is 7 fold and > 7 fold.
On to `O=C(NCCCc1ccccc1)C1CCc2ccccc2C1` (stereo not shown) [Compound 20], for which the “fold improvement in inhibition potency relative to compound 19” value turned out to be 3 fold.
As to `CC(C)(C)C1CCC(C(=O)NCCCc2ccccc2)CC1` (stereo not shown) [Compound 9], the “fold improvement over the non-substituted derivatives (4–7)” value was 3.5–15 fold.
As for `COC(=O)c1ccc(CNC(=O)C2CCc3ccccc3C2)cc1` (stereo not shown) [Compound 32, methyl 4-((1,2,3,4-tetrahydronaphthalene-2-carboxamido)methyl)benzoate], the “fold improvement relative to compound 29” value was found to be 5 fold.
In the case of `O=C(NCCc1ccccc1)C12CC3CC(CC(C3)C1)C2` [Compound 25], the “fold decrease in inhibition potency relative to compound 19” value was 4–6 fold.
With `O=C(NCCCc1ccccc1)C1CC=CCC1` (stereo not shown) [Compound 7], the “fold improvement in inhibition relative to compounds 4 or 5” value is given as > 5 fold.
For the compound `COC(=O)c1ccc(CNC(=O)C23CC4CC(CC(C4)C2)C3)cc1` [Compound 29], the “fold better inhibition than compound 27” value is recorded as ~10 fold.
Consider `COC(=O)c1ccc(CCNC(=O)C23CC4CC(CC(C4)C2)C3)cc1` [Compound 30], for which the “fold loss in inhibition potency relative to compound 29” value is given as > 7 fold.
In the case of `O=C(NCCCc1ccccc1)C1CCCCC1` [Compound 6], the “fold improvement in inhibition relative to compounds 4 or 5” value is > 5 fold.
With `CCOC(=O)c1ccc(NC(=O)C23CC4CC(CC(C4)C2)C3)cc1` [Compound 27], the “fold better inhibition in comparison with compound 28” value is given as > 10 fold.

(Values after paper PMC3517215 (Journal of medicinal chemistry, 2011).)
